One compound from ChEMBL document CHEMBL1152432, “2-Arylamino-4-amino-5-aroylthiazoles. "One-pot" synthesis and biological evaluation of a new class of inhibitors of tubulin polymerization” (J Med Chem, 2009) can be followed below.

The species named for one test is Bos taurus. In words: Displacement of [3H]colchicine from bovine brain tubulin at 1 uM. In short, it runs like this:
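Reaction mixtures held 1 μM bovine brain tubulin, 5 μM [3H]colchicine and 1 μM test compound. Inhibition of radiolabelled colchicine binding to tubulin was measured.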
A general note: Displacement assays read how much labelled ligand stays bound in the presence of the test substance.

Test [1] relates to HeLa. Briefly: Cell cycle arrest in human HeLa cells assessed as accumulation at subG1 phase at 30 nM after 24 hrs uisng propidium iodide staining by flow cytometry. It counts as functional. In short, it runs like this: (§1)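 Exponentially growing HeLa cells (5×10^5) treated 24 h. Floating and trypsinized cells pooled, fixed in ice-cold 70% ethanol, lysed with RNaseA buffer and stained with propidium iodide. DNA histograms acquired by flow cytometry. Percentages of G1, S and G2/M phases calculated on living cells, with the sub-G1 peak also scored.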

The test system of test [2] is HeLa. Briefly: Induction of apoptosis in human HeLa cells assessed as appearance of hypodiploid cells after 24 hrs using propidium iodide staining by flow cytometry. It counts as functional, cell-based. In a few lines: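 HeLa cells (5×10^5, exponential growth) exposed to a range of concentrations for 24 h, then ethanol-fixed (70%, ice-cold), RNaseA-treated and propidium iodide-stained for flow cytometry. Apoptotic fraction taken as the cells forming a sub-G1 peak.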

In test [3] the test system is HeLa. In words: Antiproliferative activity against human HeLa cells after 2 days by coulter counter method. It counts as functional, cell-based. The settings on record: 48 h. In a few lines:
(§2)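 Cells seeded at 300,000-500,000 cells/mL, mixed 1:1 with compound dilutions and incubated 2 days at 37 °C. Cell number counted by Coulter counter. Mean ± SE of at least three independent experiments.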

The test system of test [4] is HeLa. In words: Cell cycle arrest in human HeLa cells assessed as accumulation at G2/M phase at 30 nM after 24 hrs uisng propidium iodide staining by flow cytometry. The class given is functional. In a few lines: as §1
In general terms: In flow cytometry, cells or beads pass a laser one at a time.

Test [5] has as its system HeLa. In words: Cell cycle arrest in human HeLa cells assessed as accumulation at S phase at 30 nM after 24 hrs uisng propidium iodide staining by flow cytometry. The class given is functional. In short, it runs like this: as §1
Test [6] concerns HeLa. Briefly: Cell cycle arrest in human HeLa cells assessed as accumulation at G1 phase at 30 nM after 24 hrs uisng propidium iodide staining by flow cytometry. It counts as functional. In a few lines:
as §1

The next test deals with CCRF-CEM. Briefly: Antiproliferative activity against human CEM cells after 2 days by coulter counter method. The class given is functional, cell-based. The following applies: 48 h. In a few lines: as §2
Another test has as its system MOLT-4. Briefly: Antiproliferative activity against human MOLT4 cells after 2 days by coulter counter method. The class given is functional, cell-based. The following applies: MOLT-4, 48 h. In a few lines:
as §2

The nature of test [7]: Inhibition of bovine brain tubulin polymerization by turbidimetry. Details: species or system Bos taurus. In a few lines: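 Purified bovine brain tubulin (10 μM) preincubated with varying compound concentrations in glutamate buffer at 30 °C, then chilled to 0 °C. GTP added, mixtures warmed to 30 °C in a recording spectrophotometer and assembly followed turbidimetrically.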

Another test concerns FM3A. In words: Antiproliferative activity against mouse FM3A cells after 2 days by coulter counter method. The class given is functional, cell-based. The following applies: 48 h. In a few lines:
as §2

A further test concerns L1210. Briefly: Antiproliferative activity against mouse L1210 cells after 2 days by coulter counter method. It counts as functional, cell-based. The following applies: L1210, 48 h. In a few lines: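 Cells seeded at 300,000-500,000 cells/mL, mixed 1:1 with compound dilutions and incubated 2 days at 37 °C. Cell number counted by Coulter counter. IC50 is the concentration giving 50% inhibition of proliferation, taken from dose-response curves. Mean ± SE of at least three independent experiments.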

For `COc1cc(C(=O)c2sc(Nc3ccccc3)nc2N)cc(OC)c1OC`, the inhibition in the test listed under Bos taurus was 75%. The Activity was 22.2% with HeLa [1]; “Dose-dependent effect” in the test on HeLa [2]; 42.3% in the test with HeLa [4]; 25.6% in the test on HeLa [5]; 32.1% in the test on HeLa [6]. The IC50 in the test with HeLa [3] was determined as 14 nM; in the test with CCRF-CEM, 9.4 nM; with MOLT-4, 6 nM; in test [7] it was 2500 nM; in the test on FM3A, 23 nM; in the test with L1210, 18 nM.

The inhibition is how much of the control response was suppressed. Lower therefore signals a response near the control. Usually IC50 stands for the concentration needed to halve the response being measured. Low readings indicate inhibition by little substance, high ones a need for much substance.
